Results from different studies.
ST14: Suppressor of tumorigenicity 14 protein (ST14, Homo sapiens, UniProt Q9Y5Y6)
CDK2 with cyclin A2: Cyclin-dependent kinase 2, with cyclin A2 (CDK2, Homo sapiens, UniProt P24941)

CC(C)[C@@H](CC(=O)N[C@@H](CCCNC(=N)N)C(=O)c1nc2ccccc2s1)NC(=O)[C@H](Cc1cscn1)NC(=O)CCc1ccccc1
remaining activity (ST14; enzyme activity; inhibitor; 0.1 µM): 81%

C=CC(=O)N1CCC(COCC(=O)N2CCN(c3nc(-c4cnc(N)nc4C(F)F)nc(N4CCOC[C@@H]4C)n3)CC2)CC1
remaining binding (Vascular endothelial growth factor receptor 3 (FLT4, Homo sapiens, UniProt P35916); binding; competition with immobilised ligand; 1 µM): 83%

CC(=O)Nc1c(N)nc(SCC(=O)N/N=C/c2ccc([N+](=O)[O-])cc2)[nH]c1=O
inhibition (CDK2 with cyclin A2; enzyme activity; inhibitor; 0.5 µM): 51.5%

CC(C)(C)[C@H](NC(=O)[C@H](Cc1cscn1)NC(=O)CCc1ccccc1)C(=O)N[C@@H](CCCNC(=N)N)C(=O)c1nc2ccccc2s1
remaining activity (ST14; enzyme activity; inhibitor; 0.1 µM): 89%

COc1cc(-c2cncc3c2CN(C)Cc2cc(N4CCNCC4)ccc2-3)cc(OC)c1OC
remaining activity (Serine/threonine-protein kinase D3 (PRKD3, Homo sapiens, UniProt O94806); enzyme activity; inhibitor; 1 µM): 92%

CNc1ncc2c(/C=C/C(=O)N3CCC(OC)CC3)nn(Cc3cccc(C(F)(F)F)c3)c2n1
remaining activity (ALK tyrosine kinase receptor (ALK, Homo sapiens, UniProt Q9UM73); enzyme activity; inhibitor; radiometric; 1 µM): 83%

CC(=O)Nc1c(N)nc(SCC(=O)NN)[nH]c1=O
inhibition (CDK2 with cyclin A2; enzyme activity; inhibitor; 0.5 µM): 53.4%

N=C(N)NCCC[C@H](NC(=O)[C@H](CCC1CCCCC1)NC(=O)[C@H](Cc1cscn1)NC(=O)CCc1ccccc1)C(=O)c1nc2ccccc2s1
remaining activity (ST14; enzyme activity; inhibitor; 0.1 µM): 5%

CNC(=O)c1cc(Oc2ccc(NC(=O)Nc3ccc(Cl)c(C(F)(F)F)c3)cc2)ccn1
inhibition (CDK2 with cyclin A2; enzyme activity; inhibitor; 0.1 µM): 58.2%

Cc1cc([C@@H](C)Nc2ccccc2C(=O)O)c2nc(N3CCC(F)(F)CC3)c(C#N)c(=O)n2c1
remaining binding (Mitogen-activated protein kinase 10 (MAPK10, Homo sapiens, UniProt P53779); binding; competition with immobilised ligand; 1 µM): 100%
